From ChEMBL document CHEMBL4351008, “Discovery of novel pyrimidine-based benzothiazole derivatives as potent cyclin-dependent kinase 2 inhibitors with anticancer activity” (Eur J Med Chem, 2019)

Assays:
HCT-116 = assay: Antiproliferative activity against human HCT116 cells incubated for 48 hrs by MTT assay; assay type: functional, cell-based; settings: HCT-116, 48 h
In short: (§1)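 Cells kept at 37 °C in humidified 5% CO2: MDA-MB-231, MCF-7, HeLa and HCT116 in RPMI-1640; PC-3 in DMEM/F12; both media had 10% FBS. Compounds came from 60 mM DMSO stocks diluted in medium. At 70–80% confluence, cells got fresh medium with compound for 48 h at 37 °C, with 0.1% DMSO as negative control. MTT (5 mg/mL stock) was added for 4 h, and formazan was dissolved in DMSO and read at 570 nm. % inhibition was taken relative to control, IC50 was fitted, and data are mean ± SD of three independent experiments in duplicate.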

MDA-MB-231 = assay: Antiproliferative activity against human MDA-MB-231 cells incubated for 48 hrs by MTT assay; assay type: functional, cell-based; settings: MDA-MB-231, 48 h; in short: as §1
PC-3 = assay: Antiproliferative activity against human PC3 cells incubated for 48 hrs by MTT assay; assay type: functional, cell-based; settings: PC-3, 48 h; in short: as §1
HeLa = assay: Antiproliferative activity against human HeLa cells incubated for 48 hrs by MTT assay; assay type: functional, cell-based; in short: as §1
MCF7 = assay: Antiproliferative activity against human MCF7 cells incubated for 48 hrs by MTT assay; assay type: functional, cell-based; settings: MCF7, 48 h; in short: as §1
[1] = target: CDK2/Cyclin A2 (Homo sapiens) (UniProt P24941+P20248); assay: Inhibition of CDK2/cyclin A2 (unknown origin) using histone H1 and ATP as substrate at 1 uM incubated for 40 mins by kinase-glo luminescence assay relative to control; assay type: protein-complex assay
In short: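 Recombinant CDK2/cyclin A2 (0.2 µg/mL) was run with 0.1 mg/mL histone H1 and 10 µM ATP in 40 mM Tris pH 7.4, 10 mM MgCl2, 0.1 mg/mL BSA and 1 mM DTT, for 40 min at 30 °C. Compound was tested at 1 µM final, with 1% DMSO final. Remaining ATP was quantified by Kinase-Glo Plus luminescence, which is inversely related to kinase activity.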

CDK2/Cyclin A2 = CDK2/Cyclin A2 (Homo sapiens, UniProt P24941); assay: Inhibition of CDK2/cyclin A2 (unknown origin) using histone H1 and ATP as substrate incubated for 40 mins by kinase-glo luminescence assay; assay type: protein-complex assay

Compound	IC50 (HCT-116)	IC50 (MDA-MB-231)	IC50 (PC-3)	IC50 (HeLa)	IC50 (MCF7)	inhibition [1]	IC50 (CDK2/Cyclin A2)
Cc1cnc(Nc2ccc(C(C)C)cc2)nc1Nc1nc2ccccc2s1	> 50 µM	> 50 µM	> 50 µM	> 50 µM	> 50 µM		
COc1cccc(Nc2ncc(C)c(Nc3nc4ccccc4s3)n2)c1	> 50 µM	> 50 µM	> 50 µM	> 50 µM	> 50 µM		
Cc1cnc(Nc2ccc(N3CCCCC3)cc2)nc1Nc1nc2ccccc2s1	18.7 µM	37.2 µM	> 50 µM	4.34 µM	> 50 µM		
NS(=O)(=O)c1ccc(Nc2ncc(F)c(Nc3nc4ccccc4s3)n2)cc1	3.26 µM	22.6 µM	> 50 µM	4.52 µM	> 50 µM	93%	0.0165 µM
CS(=O)(=O)c1ccc(Nc2ncc(F)c(Nc3nc4ccc(F)cc4s3)n2)cc1	> 50 µM	8.9 µM	> 50 µM	> 50 µM	> 50 µM		
Cc1cnc(Nc2cccc(F)c2)nc1Nc1nc2ccccc2s1	27.8 µM	> 50 µM	> 50 µM	16.3 µM	> 50 µM		
NS(=O)(=O)c1ccc(Nc2nccc(Nc3nc4ccccc4s3)n2)cc1	5.17 µM	5 µM	3.1 µM	2.06 µM	15.3 µM	84%	
CS(=O)(=O)c1ccc(Nc2ncc(F)c(Nc3nc4ccc(Cl)cc4s3)n2)cc1	20.7 µM	11.1 µM	> 50 µM	> 50 µM	> 50 µM		
Cc1cnc(Nc2ccc(S(N)(=O)=O)cc2)nc1Nc1nc2ccc(Cl)cc2s1	2.52 µM	9.42 µM	5.4 µM	3.73 µM	8.43 µM	90%	
COc1ccc2nc(Nc3ccnc(Nc4ccc(S(N)(=O)=O)cc4)n3)sc2c1	1.48 µM	6.24 µM	3.03 µM	1.73 µM	11 µM		
Cc1cnc(Nc2ccc(Cl)cc2)nc1Nc1nc2ccccc2s1	> 50 µM	> 50 µM	> 50 µM	> 50 µM	> 50 µM		
COc1ccc2nc(Nc3nc(Nc4ccc(S(N)(=O)=O)cc4)ncc3C)sc2c1	7.86 µM	> 50 µM	> 50 µM	36.7 µM	> 50 µM		
CS(=O)(=O)c1ccc(Nc2nccc(Nc3nc4ccc(Cl)cc4s3)n2)cc1	1.35 µM	> 50 µM	> 50 µM	1.4 µM	> 50 µM		
CS(=O)(=O)c1ccc(Nc2ncc(F)c(Nc3nc4ccccc4s3)n2)cc1	3.27 µM	4.98 µM	2.83 µM	3.17 µM	6.88 µM	95%	0.0127 µM
Cc1cnc(Nc2ccc(S(C)(=O)=O)cc2)nc1Nc1nc2ccccc2s1	0.76 µM	14.8 µM	> 50 µM	0.46 µM	6.55 µM	90%	0.0378 µM
Cc1ccc2nc(Nc3nc(Nc4ccc(S(C)(=O)=O)cc4)ncc3F)sc2c1	9.18 µM	14.3 µM	> 50 µM	17.2 µM	> 50 µM		
Cc1cnc(Nc2ccc(S(C)(=O)=O)cc2)nc1Nc1nc2ccc(F)cc2s1	24 µM	> 50 µM	> 50 µM	> 50 µM	3.26 µM		

Compound	IC50 (HCT-116)	IC50 (MDA-MB-231)	IC50 (PC-3)	IC50 (HeLa)	IC50 (MCF7)	inhibition [1]	IC50 (CDK2/Cyclin A2)
Cc1cnc(Nc2ccc(S(C)(=O)=O)cc2)nc1Nc1nc2ccc(Cl)cc2s1	2.5 µM	5.9 µM	13.4 µM	4.18 µM	4.32 µM	81%	
Cc1ccc2nc(Nc3ccnc(Nc4ccc(S(C)(=O)=O)cc4)n3)sc2c1	1.75 µM	4.44 µM	> 50 µM	2.3 µM	> 50 µM	77%	
COc1ccc2nc(Nc3ccnc(Nc4ccc(S(C)(=O)=O)cc4)n3)sc2c1	2.27 µM	32.7 µM	2.7 µM	4.13 µM	> 50 µM		
Cc1cnc(Nc2ccc(S(N)(=O)=O)cc2)nc1Nc1nc2ccccc2s1	1.66 µM	16.8 µM	> 50 µM	2.8 µM	> 50 µM	91%	0.0217 µM
Cc1ccc2nc(Nc3ccnc(Nc4ccc(S(N)(=O)=O)cc4)n3)sc2c1	0.9 µM	3.87 µM	1.64 µM	0.66 µM	5.74 µM	82%	
Cc1ncc(-c2ccnc(Nc3ccc(S(C)(=O)=O)cc3)n2)n1C(C)C [AZD-5438]	0.47 µM	7.2 µM	0.36 µM	0.73 µM	10.7 µM		
CS(=O)(=O)c1ccc(Nc2nccc(Nc3nc4ccccc4s3)n2)cc1	8.37 µM	5.91 µM	1.71 µM	11.3 µM	10.6 µM	80%	
Cc1ccc2nc(Nc3nc(Nc4ccc(S(N)(=O)=O)cc4)ncc3F)sc2c1	1.46 µM	6.39 µM	4.96 µM	1.89 µM	24.5 µM	92%	0.0214 µM
Cc1cnc(Nc2ccc(S(N)(=O)=O)cc2)nc1Nc1nc2ccc(F)cc2s1	2.01 µM	7.58 µM	6.98 µM	3.46 µM	> 50 µM		
COc1ccc2nc(Nc3nc(Nc4ccc(S(N)(=O)=O)cc4)ncc3F)sc2c1	11.5 µM	26.6 µM	> 50 µM	13 µM	> 50 µM		
Cc1cnc(Nc2ccc([N+](=O)[O-])cc2)nc1Nc1nc2ccccc2s1	6.33 µM	22.5 µM	> 50 µM	34.3 µM	> 50 µM		
CS(=O)(=O)c1ccc(Nc2nccc(Nc3nc4ccc(F)cc4s3)n2)cc1	0.86 µM	2.08 µM	1.94 µM	0.56 µM	> 60 µM	89%	
COc1ccc(Nc2ncc(C)c(Nc3nc4ccccc4s3)n2)cc1	> 50 µM	> 50 µM	> 50 µM	> 50 µM	> 50 µM		
NS(=O)(=O)c1ccc(Nc2ncc(F)c(Nc3nc4ccc(Cl)cc4s3)n2)cc1	8.62 µM	2.79 µM	1.43 µM	8.77 µM	8.34 µM		
Cc1cnc(Nc2ccc(F)cc2)nc1Nc1nc2ccccc2s1	> 50 µM	> 50 µM	> 50 µM	> 50 µM	> 50 µM		
COc1ccc2nc(Nc3nc(Nc4ccc(S(C)(=O)=O)cc4)ncc3F)sc2c1	2.63 µM	4.74 µM	1.27 µM	25.4 µM	5.85 µM		
Cc1ccc2nc(Nc3nc(Nc4ccc(S(N)(=O)=O)cc4)ncc3C)sc2c1	3.87 µM	9.08 µM	2.71 µM	3.28 µM	> 50 µM		
